Data set [1] can be described thus: (§1) Antiausteritic activity against human PANC1 cells in nutrient-deprived medium measured after 24 hrs by WST8 assay. It is filed as functional, PANC-1. In outline:
(§2)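 PANC-1 (Riken BRC) kept in DMEM + 10% FBS, 37 °C, 5% CO2. Seeded 1.5 × 10^4/well, 24 h in fresh DMEM, washed twice with PBS. Serial dilutions then given in DMEM or in NDM (salts, MEM vitamins, 25 mM HEPES, pH 7.4, no glucose/amino acids/serum) for 24 h. Viability read with 10% WST-8 in DMEM, 3 h, A450, vs control and blank; mean of three wells.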

Data set [2] in a line: Cytotoxicity against human PANC1 cells in Dulbecco's modified Eagle medium measured after 24 hrs by WST8 assay. The class given is toxicity, cell-based. As to conditions: panc-1, 24 h. A digest of the protocol: as §2
(In general: Formazan colour is commonly taken as a measure of viable cells.)

In data set [3] the test system is PANC-1. The description is as §1. The class given is functional. In outline: as §2
Data set [4] can be described thus: Induction of cell death in human PANC1 cells in nutrient-deprived medium at 5 uM up to 24 hrs by phase contrast microscopic method. The class given is functional, PANC-1. A digest of the protocol: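 PANC-1 cells from the Riken bank, grown in DMEM with 10% FBS, were plated at 3.0 × 10^6 per 35 mm dish and left to attach overnight in complete medium. After two PBS washes they were treated in nutrient-deprived medium (inorganic salts, 25 mM HEPES pH 7.4, MEM vitamins; no glucose, amino acids or serum). Cells were kept in a stage-top incubator at 37 °C and 5% CO2, with phase-contrast images every 5 min.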

The subject of data set [5] is PANC-1. Kind of data set: Inhibition of mobility in human PANC1 cells in nutrient-deprived medium at 5 uM measured after 6 hrs by phase contrast microscopic method. The class given is functional, cell-based. In outline:
(§3)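 Cells (3.0 × 10^6) plated in 35 mm dishes and attached overnight in complete medium. Washed twice with PBS, then treated at 5 μM in NDM. Held in a stage-top incubator at 37 °C, 5% CO2, with phase-contrast images taken every 5 min for 48 h.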

The test system of data set [6] is PANC-1. Kind of data set: Induction of morphological changes in human PANC1 cells in nutrient-deprived medium at 5 uM measured after 6 hrs by phase contrast microscopic method. The class given is functional, cell-based. In outline:
as §3

The subject of data set [7] is PANC-1. Kind of data set: Induction of cell death in human PANC1 cells in nutrient-deprived medium at 5 uM after 48 hrs by phase contrast microscopic method. The class given is functional, cell-based. In outline:
as §3

Data set [8] relates to PANC-1. Kind of data set: Induction of cell death in human PANC1 cells in nutrient-deprived medium at 10 uM measured after 24 hrs by acridine orange/ethidium bromide-staining based fluorescence microscopy. The class given is functional. In outline: (§4)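 After 24 h attachment (1.5 × 10^4/well, DMEM or RPMI-1640), cells were PBS-washed twice and exposed 24 h to compound in NDM (NDM alone as control). EB/AO reagent added for 5 min. Imaged at 20× in fluorescent and phase-contrast modes: green (AO) marks live cells, red (EB) marks dead cells.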

Data set [9] relates to PANC-1. Briefly: Induction of morphological changes in human PANC1 cells in nutrient-deprived medium at 10 uM measured after 24 hrs by acridine orange/ethidium bromide-staining based fluorescence microscopy. The class given is functional, cell-based. In outline: as §4
In data set [10] the test system is PANC-1. Briefly: Induction of morphological changes in human PANC1 cells in nutrient-deprived medium assessed as plasma membrane blebbing at 5 uM measured after 9 hrs by phase contrast microscopic method. It is filed as functional, cell-based. A digest of the protocol:
as §3

Calls of active or inactive are those of the source. The rule behind the calls is not given here.

Turning to `C/C(=C\C(O)C[C@@H](C)[C@H]1CC[C@@]2(C)[C@@H]3CC[C@H]4C(C)(C)[C@@H](O)CC[C@@]45C[C@@]35CC[C@]12C)C(=O)O` (stereo not given in full), the PC50 in [1] is above 100 µM. The Activity result in data set [2] was “Non-Toxic”.

In data set [1], `C/C(=C\CC[C@@H](C)[C@H]1CC[C@@]2(C)[C@@H]3CC[C@H]4C(C)(C)[C@@H](O)CC[C@@]45C[C@@]35CC[C@]12C)C(=O)O` [MANGIFEROLIC ACID] came in with a PC50 above 100 µM. Moreover, the Activity result in data set [2] is recorded as “Non-Toxic”.

Take `COc1cc(C[C@H]2C(=O)OC[C@@H]2Cc2ccc(OC)c(OC)c2)ccc1O` [ARCTIGENIN]: the PC50 in data set [1] came out at 0.8 µM.

For `COc1cc(O)c(C(=O)c2ccc(O)cc2)c(O[C@@H]2O[C@H](CO)[C@@H](O)[C@H](O)[C@H]2O)c1` [MAHKOSIDE A], in data set [1], the PC50 is above 100 µM. The Activity result in data set [2] is “Non-Toxic”.

Consider `C=C(CC[C@@H](C)[C@H]1CC[C@@]2(C)[C@@H]3CC[C@H]4C(C)(C)[C@@H](OC(C)=O)CC[C@@]45C[C@@]35CC[C@]12C)C(C)C(=O)O` (stereo not given in full), for which the PC50 in data set [1] was determined as 11 µM. Also, the figures for the Activity result (with PANC-1 [3]; in [2]) were “Dose-dependent effect” and “Non-Toxic”, respectively.

`C=C(CC[C@@H](C)[C@H]1CC[C@@]2(C)[C@@H]3CC[C@H]4C(C)(C)[C@@H](O)CC[C@@]45C[C@@]35CC[C@]12C)[C@@H](C)C(=O)O` had a PC50 in data set [1] above 100 µM. Further, the Activity result in data set [2] is recorded as “Non-Toxic”.

Take `C[C@H](CC/C=C(\CO)C(=O)O)[C@H]1CC[C@@]2(C)[C@@H]3CC[C@H]4C(C)(C)C(=O)CC[C@@]45C[C@@]35CC[C@]12C`: the PC50 in data set [1] was above 100 µM. The Activity entry in data set [2] was “Non-Toxic”.

In turn, `C=C(CC[C@@H](C)[C@H]1CC[C@@]2(C)[C@@H]3CC[C@H]4C(C)(C)C(=O)CC[C@@]45C[C@@]35CC[C@]12C)[C@@H](C)C(=O)OC` had a PC50 in data set [1] of 22.8 µM. In [2], the Activity entry is “Non-Toxic”.

With `CCCC/C=C\CCCCCCCCCCCC(=O)O[C@H]1CC[C@]23C[C@]24CC[C@]2(C)[C@@H]([C@H](C)CC/C=C(\C)C(=O)O)CC[C@@]2(C)[C@@H]4CC[C@H]3C1(C)C`, in [1], the PC50 came out at 69.6 µM. In [2], the Activity result is given as “Non-Toxic”.

`COc1cc(O)c(C(=O)c2ccc(O)cc2)c(O)c1[C@@H]1O[C@H](CO)[C@@H](O)[C@H](O)[C@H]1OC(=O)c1ccc(O)cc1`: in data set [1], the PC50 was above 100 µM. Moreover, the Activity result in data set [2] is “Non-Toxic”.

As for `C=C(CC[C@@H](C)[C@H]1CC[C@@]2(C)[C@@H]3CC[C@H]4C(C)(C)[C@@H](O)CC[C@@]45C[C@@]35CC[C@]12C)C(C)CO` (stereo not given in full), the PC50 in [1] was above 100 µM. In addition, the Activity entry in data set [2] is “Non-Toxic”.

As to `Nc1ccn([C@@H]2O[C@H](CO)[C@@H](O)C2(F)F)c(=O)n1` [GEMCITABINE], the PC50 in data set [1] is above 100 µM.

For `C/C(=C\CC[C@@H](C)[C@H]1CC[C@@]2(C)[C@@H]3CC[C@H]4C(C)(C)C(=O)CC[C@@]45C[C@@]35CC[C@]12C)C(=O)O` [MANGIFERONIC ACID], in data set [1], the PC50 is above 100 µM. The Activity result in [2] is “Non-Toxic”.

In [1], `O=c1[nH]cc(F)c(=O)[nH]1` [FLUOROURACIL] returned a PC50 above 200 µM.

In [1], `C/C(=C\C(O)C[C@@H](C)[C@H]1CC[C@@]2(C)[C@@H]3CC[C@H]4C(C)(C)C(=O)CC[C@@]45C[C@@]35CC[C@]12C)C(=O)O` (stereo not given in full) came in with a PC50 of 32.3 µM. Further, in data set [2], the Activity result is on record as “Non-Toxic”.

For the compound `O=c1c2cc(O)c(O)cc2oc2cc(O)c([C@@H]3O[C@H](CO)[C@@H](O)[C@H](O)[C@H]3O)c(O)c12` [MANGIFERIN], in data set [1], the PC50 is above 100 µM. In addition, the Activity entry in data set [2] is “Non-Toxic”.

Take `C[C@H](CC/C=C(\CO)C(=O)O)[C@H]1CC[C@@]2(C)[C@@H]3CC[C@H]4C(C)(C)[C@@H](O)CC[C@@]45C[C@@]35CC[C@]12C`: the PC50 in [1] is 52.1 µM. For the same compound, in [2], the Activity entry was “Non-Toxic”.

As to `C=C(CC[C@@H](C)[C@H]1CC[C@@]2(C)[C@@H]3CC[C@H]4C(C)(C)[C@H](O)CC[C@@]45C[C@@]35CC[C@]12C)[C@@H](C)C(=O)O`, the Activity in data set [4] was above 50%; in the data set on PANC-1 [3], “Dose-dependent effect”; in [2] it was “Non-Toxic”. In addition, the inhibition result in the data set on PANC-1 [5] was “Active”. Besides, the result with PANC-1 [6], with PANC-1 [7], with PANC-1 [8], in the data set on PANC-1 [9] and in the data set with PANC-1 [10] was Active. In [1], the PC50 came out at 4.8 µM.

For the compound `C=C(CC[C@@H](C)[C@H]1CC[C@@]2(C)[C@@H]3CC[C@H]4C(C)(C)[C@@H](O)CC[C@@]45C[C@@]35CC[C@]12C)[C@@H](C)C(=O)OC`, the PC50 in data set [1] was above 100 µM. Besides, the Activity result in data set [2] is given as “Non-Toxic”.

`COc1cc(O)c(C(=O)c2ccc(O)cc2)c(O)c1[C@@H]1O[C@H](CO)[C@@H](O)[C@H](O)[C@H]1O` came in with a PC50 in data set [1] above 100 µM. For the same compound, in [2], the Activity result is listed as “Non-Toxic”.

`COc1cc(O)c(C(=O)c2ccc(O)cc2)c(O)c1` had a PC50 in data set [1] above 100 µM. Also, the Activity result in [2] is given as “Non-Toxic”.

The compound `C=C(CC[C@@H](C)[C@H]1CC[C@@]2(C)[C@@H]3CC[C@H]4C(C)(C)C(=O)CC[C@@]45C[C@@]35CC[C@]12C)[C@@H](C)C(=O)O` showed a PC50 in data set [1] of 44.2 µM. Besides, in data set [2], the Activity result is on record as “Non-Toxic”.

For the origin of these results see ChEMBL document CHEMBL3867435, “Chemical Constituents of Mangifera indica and Their Antiausterity Activity against the PANC-1 Human Pancreatic Cancer Cell Line” (J Nat Prod, 2016).
